According to ChEMBL document CHEMBL2417530, “Coumarin derivatives protect against ischemic brain injury in rats” (Eur J Med Chem, 2013):
Active and inactive are the calls of the source. The calls are words filed in the database; no cut-off is given here.

How the values were obtained:
Rattus norvegicus [1] = experiment: Anti-ischemia activity in Sprague-Dawley rat transient middle cerebral artery occlusion model assessed as inhibition of Bax protein expression in hippocampus at 1.5 to 6 mg/kg, iv measured 24 hrs post reperfusion by Western blot analysis relative to vehicle-treated control; assay type: functional, organism-based
Procedure, shortened: (§1)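 Rats underwent 60 min intraluminal right MCA occlusion under chloral hydrate, then reperfusion, with iv saline or drug (1.5, 3.0, 6.0 mg/kg) at reperfusion. At 24 h they were saline-perfused and cortex and hippocampus lysed in RIPA buffer. Protein was BCA-normalized, run on SDS-PAGE and blotted for Bcl-2, Bax, cleaved caspase-3 and β-actin with ECL detection; n = 4.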

Rattus norvegicus [2] = experiment: In vivo neuroprotective activity in Sprague-Dawley rat transient middle cerebral artery occlusion model assessed as suppression of neuronal loss in hippocampus at 1.5 to 6 mg/kg, iv measured 24 hrs post reperfusion by TUNEL assay; assay type: functional, organism-based
Procedure, shortened: (§2)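 Transient MCAO in rats (60 min occlusion), with iv treatment at 1.5, 3.0 or 6.0 mg/kg at reperfusion. At 24 h brains were perfusion-fixed in 4% paraformaldehyde and paraffin-embedded. Hippocampal or cortical sections were proteinase K-treated (20 µg/mL, 15 min, RT), given TdT reaction (37 °C, 1 h) and anti-digoxigenin-AP detection, and TUNEL-positive cells were examined at 200×.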

[3] = Clearance in Sprague-Dawley rat plasma at 2 x 10^-5 mol/kg, iv by LC-MS analysis; assay type: ADME, organism-based; details: 2e-05 mol/kg
Procedure, shortened: (§3)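 Male Sprague-Dawley rats (260-280 g, n = 4) given a single iv dose of 6 mg/kg. Blood was taken from the jugular vein into heparin tubes under ether, and plasma was spun out and stored at -70 °C. After saline perfusion, cortex was homogenized in 2 volumes of water. Samples were precipitated with acetonitrile with internal standard added and quantified by LC-MS against a weighted linear calibration.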

Rattus norvegicus [4] = experiment: Anti-ischemia activity in Sprague-Dawley rat transient middle cerebral artery occlusion model assessed as inhibition of cleaved caspase-3 protein expression in hippocampus at 1.5 to 6 mg/kg, iv measured 24 hrs post reperfusion by Western blot analysis relative to vehicle-treated control; assay type: functional, organism-based; procedure, shortened: as §1
[5] = Terminal half life in Sprague-Dawley rat cortex at 2 x 10^-5 mol/kg, iv by LC-MS analysis; assay type: ADME, organism-based; details: 2e-05 mol/kg, read-out: beta t1/2; procedure, shortened: as §3
Cortex = experiment: Clearance in Sprague-Dawley rat cortex at 2 x 10^-5 mol/kg, iv by LC-MS analysis; assay type: ADME, organism-based; details: in vivo; procedure, shortened: as §3
[6] = Volume of distribution in Sprague-Dawley rat plasma at 2 x 10^-5 mol/kg, iv by LC-MS analysis; assay type: ADME, organism-based; details: 2e-05 mol/kg; procedure, shortened: as §3
Rattus norvegicus [7] = experiment: In vivo neuroprotective activity in iv dosed Sprague-Dawley rat transient middle cerebral artery occlusion model assessed as reduction of infarct size measured 24 hrs post reperfusion by TTC staining assay; assay type: functional, organism-based
Procedure, shortened: (§4)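 Male Sprague-Dawley rats, 7 weeks, 260–280 g, under 10% chloral hydrate ip. Right MCA occluded 60 min by tip-burned 4-0 nylon thread via common carotid, then reperfused. Saline or drug given iv at reperfusion, ethanol as cosolvent. Killed 24 h later; six 2 mm slices in 1% TTC in PBS, 37 °C, 30 min. Infarct area traced as % of total area; n = 12.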

Rattus norvegicus [8] = experiment: In vivo neuroprotective activity in Sprague-Dawley rat transient middle cerebral artery occlusion model assessed as suppression of neuronal loss in cerebral cortex at 1.5 to 6 mg/kg, iv measured 24 hrs post reperfusion by TUNEL assay; assay type: functional, organism-based; procedure, shortened: as §2
Rattus norvegicus [9] = experiment: Anti-ischemia activity in Sprague-Dawley rat transient middle cerebral artery occlusion model assessed as inhibition of cleaved caspase-3 protein expression in cerebral cortex at 1.5 to 6 mg/kg, iv measured 24 hrs post reperfusion by Western blot analysis relative to vehicle-treated control; assay type: functional, organism-based; procedure, shortened: as §1
Rattus norvegicus [10] = experiment: In vivo neuroprotective activity in Sprague-Dawley rat transient middle cerebral artery occlusion model assessed as suppression of neuropathological changes at 1.5 to 6 mg/kg, iv measured 24 hrs post reperfusion by uranyl acetate/lead citrate staining-based transmission electron microscopic analysis; assay type: functional, organism-based
Procedure, shortened: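 Rats had 60 min MCAO with iv dosing (1.5-6.0 mg/kg) at reperfusion. At 24 h they were perfused with PBS, then acrolein in 2% paraformaldehyde. Tissue was postfixed in 2.5% glutaraldehyde for 2 h and 1% OsO4 for 2 h, dehydrated and Epon-embedded. Ultrathin sections were stained with uranyl acetate/lead citrate and examined by TEM at 12000×.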

Rattus norvegicus [11] = experiment: In vivo neuroprotective activity in iv dosed Sprague-Dawley rat transient middle cerebral artery occlusion model assessed as suppression of neuronal loss in cerebral cortex measured 24 hrs post reperfusion by nissl staining assay; assay type: functional, organism-based
Procedure, shortened: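 After 60 min transient MCAO with iv treatment at reperfusion, rats were perfused at 24 h with PBS, then 4% buffered paraformaldehyde. Brains were paraffin-embedded and coronal sections stained with 0.5% cresyl fast violet (Nissl). Cortex and hippocampus were examined at 200×.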

Rattus norvegicus [12] = experiment: Anti-ischemia activity in Sprague-Dawley rat transient middle cerebral artery occlusion model assessed as upregulation of Bcl-2 protein expression in cerebral cortex at 1.5 to 6 mg/kg, iv measured 24 hrs post reperfusion by Western blot analysis relative to vehicle-treated control; assay type: functional, organism-based; procedure, shortened: as §1
Rattus norvegicus [13] = experiment: Anti-ischemia activity in Sprague-Dawley rat transient middle cerebral artery occlusion model assessed as upregulation of Bcl-2 protein expression in hippocampus at 1.5 to 6 mg/kg, iv measured 24 hrs post reperfusion by Western blot analysis relative to vehicle-treated control; assay type: functional, organism-based; procedure, shortened: as §1
[14] = Tmax in Sprague-Dawley rat plasma at 2 x 10^-5 mol/kg, iv by LC-MS analysis; assay type: ADME, organism-based; details: 2e-05 mol/kg; procedure, shortened: as §3
Rattus norvegicus [15] = experiment: In vivo neuroprotective activity in Sprague-Dawley rat transient middle cerebral artery occlusion model assessed as reduction of brain-water content at 1.5 to 6 mg/kg, iv measured 24 hrs post reperfusion; assay type: functional, organism-based
Procedure, shortened: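 Male SD rats (7 weeks, 260-280 g) had 60 min transient right MCA occlusion with a nylon filament, then reperfusion. Saline or drug (1.5, 3.0, 6.0 mg/kg) was injected iv at reperfusion. Animals without neurological deficit were replaced. At 24 h brains were oven-dried at 110 °C for 24 h, and water content was taken as (wet−dry)/wet; n = 12.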

Rattus norvegicus [16] = experiment: In vivo neuroprotective activity in Sprague-Dawley rat transient middle cerebral artery occlusion model assessed as reduction of infarct size at 6 mg/kg, iv measured 24 hrs post reperfusion by TTC staining assay relative to vehicle-treated control; assay type: functional; parameters: scale not given: the % may be the effect or the level left; procedure, shortened: as §4
Rattus norvegicus [17] = experiment: In vivo neuroprotective activity in Sprague-Dawley rat transient middle cerebral artery occlusion model assessed as reduction of infarct size at 3 mg/kg, iv measured 24 hrs post reperfusion by TTC staining assay relative to vehicle-treated control; assay type: functional; parameters: scale not given: the % may be the effect or the level left; procedure, shortened: as §4
[18] = Tmax in Sprague-Dawley rat cortex at 2 x 10^-5 mol/kg, iv by LC-MS analysis; assay type: ADME, organism-based; details: 2e-05 mol/kg; procedure, shortened: as §3
[19] = Cmax in Sprague-Dawley rat plasma at 2 x 10^-5 mol/kg, iv measured at 2 mins by LC-MS analysis; assay type: ADME, organism-based; details: 2e-05 mol/kg; procedure, shortened: as §3
[20] = AUC in Sprague-Dawley rat plasma at 2 x 10^-5 mol/kg, iv by LC-MS analysis; assay type: ADME, organism-based; details: 2e-05 mol/kg; procedure, shortened: as §3
Plasma = experiment: Drug uptake in Sprague-Dawley rat plasma at 2 x 10^-5 mol/kg, iv measured at 60 mins by LC-MS analysis; assay type: ADME, organism-based; details: in vivo, 1 h; procedure, shortened: as §3
[21] = Terminal half life in Sprague-Dawley rat plasma at 2 x 10^-5 mol/kg, iv by LC-MS analysis; assay type: ADME, organism-based; details: 2e-05 mol/kg, read-out: beta t1/2; procedure, shortened: as §3

Compound: COc1cc(O)cc2oc(=O)c(N3CCN(C)CC3)c(C)c12
- inhibition (Rattus norvegicus [1]): Active
- Activity (Rattus norvegicus [2]): Active
- clearance [3]: 9 mL/min
- inhibition (Rattus norvegicus [4]): Active
- half-life [5]: 15.5 min
- CL (Cortex): 0.558 L/min
- Vd [6]: 0.084 L
- Activity (Rattus norvegicus [7]): Dose-dependent effect
- Activity (Rattus norvegicus [8]): Active
- inhibition (Rattus norvegicus [9]): Active
- Activity (Rattus norvegicus [10]): Active
- Activity (Rattus norvegicus [11]): Dose-dependent effect
- Activity (Rattus norvegicus [12]): Active
- Activity (Rattus norvegicus [13]): Active
- Tmax [14]: 2 min
- Activity (Rattus norvegicus [15]): Active
- Activity (Rattus norvegicus [16]): 18.89%
- Activity (Rattus norvegicus [17]): 20.36%
- Tmax [18]: 2 min
- Cmax [19]: 13300 ng/mL
- AUC [20]: 2870 ng·h/mL
- Drug uptake (Plasma): Not Active
- half-life [21]: 6.51 min
